What was measured:
Histamine H3 receptor = Histamine H3 receptor (Homo sapiens, UniProt Q9Y5N1); assay: Inverse agonist activity at human cloned histamine H3 receptor assessed as inhibition of (R)-alpha-methylhistamine-induced [35S]GTPgammaS binding; type: functional
Procedure, shortened: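 [35S]GTPγS binding assay in membranes isolated from cells transfected with cloned human H3 receptors.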

[1] = Volume of distribution at steady state in Sprague-Dawley rat at 1 mg/kg, iv; type: ADME, organism-based; parameters: dose 1 mg/kg, route intravenous; conditions: in vivo, read-out: Vdss
Procedure, shortened: (§1)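 Sprague-Dawley rats, n = 3, mean values reported; dosed iv at 1 mg/kg or orally at 3 mg/kg. Parameters derived from the plasma profile: half-life, Vdss, plasma clearance (iv), Tmax, Cmax and oral bioavailability (po).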

[2] = Half life in Sprague-Dawley rat at 1 mg/kg, iv; type: ADME, organism-based; parameters: dose 1 mg/kg, route intravenous; conditions: in vivo; procedure, shortened: as §1
[3] = Plasma clearance in Sprague-Dawley rat at 1 mg/kg, iv; type: ADME, organism-based; parameters: dose 1 mg/kg, route intravenous; procedure, shortened: as §1
[4] = Bioavailability in Sprague-Dawley rat at 3 mg/kg, po; type: ADME, organism-based; conditions: in vivo; procedure, shortened: as §1
Histamine H4 receptor = Histamine H4 receptor (Homo sapiens, UniProt Q9H3N8); assay: Inhibition of histamine H4 receptor
[5] = Drug concentration in Sprague-Dawley rat cerebrospinal fluid at 10 mg/kg, po after 2 hrs; type: ADME, organism-based; parameters: dose 10 mg/kg, route oral; conditions: read-out: Drug uptake
Procedure, shortened: (§2)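 SD rats, n = 3 (mean), dosed orally at 10 mg/kg. Plasma, brain and cerebrospinal fluid levels measured at 2 h post-dose; brain expressed as nmol/g, plasma and CSF as µM.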

[6] = Metabolic stability in cryopreserved rat hepatocytes assessed as hepatic clearance by serum incubation method; type: ADME, cell-based, Liver, Hepatocyte
Procedure, shortened: (§3)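 Hepatic clearance estimated by the serum incubation method in human and rat hepatocytes, expressed as mL/min/kg.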

[7] = Half life in Sprague-Dawley rat at 3 mg/kg, po; type: ADME, organism-based; parameters: dose 3 mg/kg, route oral; conditions: in vivo; procedure, shortened: as §1
Brain [8] = assay: Drug concentration in Sprague-Dawley rat brain at 10 mg/kg, po after 2 hrs; type: ADME, organism-based; parameters: dose 10 mg/kg, route oral; conditions: in vivo; procedure, shortened: as §2
Histamine H2 receptor = Histamine H2 receptor (Homo sapiens, UniProt P25021); assay: Inhibition of histamine H2 receptor
[9] = Metabolic stability in cryopreserved human hepatocytes assessed as hepatic clearance by serum incubation method; type: ADME, cell-based, Liver, Hepatocyte; procedure, shortened: as §3
[10] = Cmax in Sprague-Dawley rat at 3 mg/kg, po; type: ADME, organism-based; parameters: dose 3 mg/kg, route oral; conditions: in vivo; procedure, shortened: as §1
[11] = Tmax in Sprague-Dawley rat at 3 mg/kg, po; type: ADME, organism-based; parameters: dose 3 mg/kg, route oral; conditions: in vivo; procedure, shortened: as §1
Histamine H1 receptor = Histamine H1 receptor (Homo sapiens, UniProt P35367); assay: Inhibition of histamine H1 receptor
[12] = Plasma concentration in Sprague-Dawley rat at 10 mg/kg, po after 2 hrs; type: ADME, organism-based; parameters: dose 10 mg/kg, route oral; conditions: read-out: Drug uptake; procedure, shortened: as §2
Brain [13] = assay: Drug concentration in Sprague-Dawley rat brain at 1 mg/kg, iv after 10 mins; type: ADME, organism-based; parameters: dose 1 mg/kg, route intravenous; conditions: in vivo
Procedure, shortened: (§4)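 SD rats, n = 3 (mean), dosed iv at 1 mg/kg. Plasma, brain and CSF levels measured 10 min after dosing; brain expressed as nmol/g, plasma and CSF as µM.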

[14] = biological target: Voltage-gated inwardly rectifying potassium channel KCNH2 (Homo sapiens, UniProt Q12809); assay: Displacement of [35S]N-[(4R)-1'-[(2R)-6-cyano-1,2,3,4-tetrahydro-2-naphthalenyl]-3,4-dihydro-4-hydroxyspiro[2H-1-benzopyran-2,4'-piperidin]-6-yl]methanesulfonamide from human ERG in HEK293 cells; type: cell-based
[15] = Drug concentration in Sprague-Dawley rat cerebrospinal fluid at 1 mg/kg, iv after 10 mins; type: ADME, organism-based; parameters: dose 1 mg/kg, route intravenous; conditions: read-out: Drug uptake; procedure, shortened: as §4
LLC-PK1 [16] = assay: Ratio of permeability from basolateral to apical over apical to basolateral side of pig LLC-PK1 cells transfected with mouse MDR1a by P-gp transport assay; type: ADME, cell-based, Sus scrofa
Procedure, shortened: (§5)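 Transcellular transport measured across LLC-PK1 cell monolayers transfected with human MDR1 or mouse mdr1a. Ratio computed as (B-to-A)/(A-to-B) permeability; mean of n ≥ 3. Ratio above 3.0 taken to indicate a P-gp substrate.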

[17] = Plasma concentration in Sprague-Dawley rat at 1 mg/kg, iv after 10 mins; type: ADME, organism-based; parameters: dose 1 mg/kg, route intravenous; conditions: read-out: Drug uptake; procedure, shortened: as §4
LLC-PK1 [18] = assay: Ratio of permeability from basolateral to apical over apical to basolateral side of pig LLC-PK1 cells transfected with human MDR1 by P-gp transport assay; type: ADME, cell-based, Sus scrofa; procedure, shortened: as §5

Chain of Histamine H3 receptor (Q9Y5N1 whole entry): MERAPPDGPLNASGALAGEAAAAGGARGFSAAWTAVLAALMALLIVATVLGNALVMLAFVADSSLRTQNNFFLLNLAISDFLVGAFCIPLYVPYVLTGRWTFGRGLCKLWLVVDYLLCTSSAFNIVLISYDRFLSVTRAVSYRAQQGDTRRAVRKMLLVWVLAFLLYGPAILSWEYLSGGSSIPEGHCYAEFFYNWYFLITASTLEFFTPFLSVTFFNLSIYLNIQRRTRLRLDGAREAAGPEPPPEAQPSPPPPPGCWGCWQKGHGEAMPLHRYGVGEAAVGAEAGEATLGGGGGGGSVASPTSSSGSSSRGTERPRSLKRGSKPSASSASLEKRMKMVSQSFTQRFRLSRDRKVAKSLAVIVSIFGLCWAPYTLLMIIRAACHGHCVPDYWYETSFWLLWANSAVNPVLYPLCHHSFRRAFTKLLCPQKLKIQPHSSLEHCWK
Chain of Histamine H1 receptor (P35367 whole entry): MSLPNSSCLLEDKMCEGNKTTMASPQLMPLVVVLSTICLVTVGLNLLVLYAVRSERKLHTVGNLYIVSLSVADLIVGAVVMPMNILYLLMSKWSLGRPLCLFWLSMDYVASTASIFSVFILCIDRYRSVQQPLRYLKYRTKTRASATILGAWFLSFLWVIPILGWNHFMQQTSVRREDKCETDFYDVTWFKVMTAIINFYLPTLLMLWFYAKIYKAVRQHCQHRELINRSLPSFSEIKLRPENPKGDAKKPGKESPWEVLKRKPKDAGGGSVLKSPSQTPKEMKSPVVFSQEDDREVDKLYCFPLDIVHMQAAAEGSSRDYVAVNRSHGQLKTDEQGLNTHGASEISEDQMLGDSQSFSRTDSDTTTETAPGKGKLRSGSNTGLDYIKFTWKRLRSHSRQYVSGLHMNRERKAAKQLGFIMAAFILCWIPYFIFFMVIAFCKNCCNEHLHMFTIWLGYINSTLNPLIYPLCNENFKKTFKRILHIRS
Chain of Histamine H2 receptor (P25021 whole entry): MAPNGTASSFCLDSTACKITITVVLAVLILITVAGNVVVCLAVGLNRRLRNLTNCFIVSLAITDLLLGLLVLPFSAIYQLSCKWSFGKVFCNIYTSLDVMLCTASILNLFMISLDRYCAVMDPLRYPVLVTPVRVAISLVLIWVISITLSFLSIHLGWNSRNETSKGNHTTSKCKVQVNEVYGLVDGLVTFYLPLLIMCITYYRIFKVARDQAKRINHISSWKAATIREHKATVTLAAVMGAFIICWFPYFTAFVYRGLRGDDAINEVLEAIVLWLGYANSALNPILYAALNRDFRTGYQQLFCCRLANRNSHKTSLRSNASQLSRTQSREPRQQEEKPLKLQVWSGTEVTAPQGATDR
Chain of Histamine H4 receptor (Q9H3N8 whole entry): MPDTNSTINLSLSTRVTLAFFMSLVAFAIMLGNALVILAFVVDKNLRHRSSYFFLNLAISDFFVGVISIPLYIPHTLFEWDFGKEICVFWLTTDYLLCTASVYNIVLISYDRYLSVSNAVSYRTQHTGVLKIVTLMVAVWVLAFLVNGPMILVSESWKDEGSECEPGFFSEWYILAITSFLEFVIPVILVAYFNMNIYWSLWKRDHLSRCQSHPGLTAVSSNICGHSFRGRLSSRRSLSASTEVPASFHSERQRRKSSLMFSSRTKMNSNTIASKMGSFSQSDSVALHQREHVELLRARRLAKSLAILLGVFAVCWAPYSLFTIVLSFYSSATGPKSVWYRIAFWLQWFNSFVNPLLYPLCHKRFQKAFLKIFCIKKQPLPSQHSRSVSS
Chain of Voltage-gated inwardly rectifying potassium channel KCNH2 (Q12809 whole entry): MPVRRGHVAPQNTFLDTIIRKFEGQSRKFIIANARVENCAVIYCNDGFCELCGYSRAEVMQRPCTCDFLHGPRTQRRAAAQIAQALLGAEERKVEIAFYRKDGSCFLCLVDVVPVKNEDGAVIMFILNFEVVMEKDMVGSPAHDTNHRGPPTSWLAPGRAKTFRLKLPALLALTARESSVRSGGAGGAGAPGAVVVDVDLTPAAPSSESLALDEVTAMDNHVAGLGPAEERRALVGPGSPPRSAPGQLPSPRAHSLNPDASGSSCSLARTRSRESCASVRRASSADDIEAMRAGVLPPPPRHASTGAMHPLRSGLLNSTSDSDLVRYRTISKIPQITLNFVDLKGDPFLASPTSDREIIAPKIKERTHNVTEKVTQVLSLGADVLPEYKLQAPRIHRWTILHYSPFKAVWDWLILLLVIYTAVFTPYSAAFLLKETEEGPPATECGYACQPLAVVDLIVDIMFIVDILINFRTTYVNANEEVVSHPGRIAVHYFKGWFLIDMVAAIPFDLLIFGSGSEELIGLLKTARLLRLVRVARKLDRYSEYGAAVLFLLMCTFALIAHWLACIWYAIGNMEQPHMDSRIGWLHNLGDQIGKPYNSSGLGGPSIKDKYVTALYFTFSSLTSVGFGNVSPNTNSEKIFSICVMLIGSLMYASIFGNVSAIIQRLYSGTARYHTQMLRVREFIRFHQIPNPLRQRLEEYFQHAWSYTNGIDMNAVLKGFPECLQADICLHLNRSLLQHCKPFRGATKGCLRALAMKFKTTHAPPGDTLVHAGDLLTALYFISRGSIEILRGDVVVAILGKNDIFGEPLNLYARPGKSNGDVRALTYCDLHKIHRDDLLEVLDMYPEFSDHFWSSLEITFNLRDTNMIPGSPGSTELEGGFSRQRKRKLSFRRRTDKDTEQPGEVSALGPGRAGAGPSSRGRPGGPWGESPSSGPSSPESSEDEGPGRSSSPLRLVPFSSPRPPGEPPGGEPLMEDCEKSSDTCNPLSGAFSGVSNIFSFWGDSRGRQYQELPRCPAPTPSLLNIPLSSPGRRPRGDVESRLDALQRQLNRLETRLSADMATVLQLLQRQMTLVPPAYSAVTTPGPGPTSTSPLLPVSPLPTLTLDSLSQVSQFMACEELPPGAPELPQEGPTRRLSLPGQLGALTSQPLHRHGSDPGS

| Compound | IC50 (Histamine H3 receptor) | further results |
| --- | --- | --- |
| CN(CCN1CCCCC1)C(=O)N1CCC(C#N)(c2ccccc2)CC1 | 267 nM | – |
| CN(CCN1CCCCC1)C(=O)N1CCC2(CC1)OC(=O)c1ccccc12 | 21 nM | – |
| CN(CCN1CCCCC1)C(=O)N1CCC2(CC1)OCc1ccccc12 | 387 nM | – |
| COc1cccc2c1[C@]1(CC[C@@H](C(=O)N(C)CCN3CCCCC3)CC1)OC2=O | 3.6 nM | – |
| CN(CCN1CCCCC1)C(=O)N1CCC(Cc2ccccc2)CC1 | 393 nM | – |
| CN(CCN1CCCCC1)C(=O)N1CCN(c2ccccc2Cl)CC1 | > 1000 nM | – |
| CN(CCN1CCCCC1)C(=O)N1CCN(c2cccc(Cl)c2)CC1 | 297 nM | – |
| CN(CCN1CCCCC1)C(=O)N1CCC2(CC1)Cc1ccccc1C(=O)O2 | 380 nM | – |
| CN(CCN1CCCCC1)C(=O)N1CCC(c2cccc3ccccc23)CC1 | 343 nM | – |
| CN(CCN1CCCCC1)C(=O)N1CCC(c2ccccc2)CC1 | 893 nM | – |
| CN(CCN1CCCCC1)C(=O)N1CCC(O)(c2ccccc2)CC1 | > 1000 nM | – |
| CN(CCN1CCCCC1)C(=O)N1CCN(c2ccccc2)CC1 | 506 nM | – |
| CN(CCN1CCCCC1)C(=O)N1CCN(c2ccc(Cl)cc2)CC1 | 160 nM | – |
| CN(CCN1CCCCC1)C(=O)N1CCC(C(C)(C)C)CC1 | > 1000 nM | – |
| CN(CCN1CCCCC1)C(=O)N1CCC2(CC1)NC(=O)c1ccccc1N2 | 560 nM | – |
| CN(CCN1CCCCC1)C(=O)N1CCC(c2ccc3ccccc3c2)CC1 | 110 nM | – |
| CN(CCN1CCCCC1)C(=O)N1CCC2(CC1)CC(=O)c1ccccc1O2 | 68 nM | – |
| CN(CCN1CCCCC1)C(=O)N1CCC2(CC1)c1ccccc1C(=O)N2C | 45 nM | – |
| CN(CCN1CCCCC1)C(=O)N1CCC2(CC1)Cc1ccccc1C2 | 530 nM | – |
| CN(CCN1CCCCC1)C(=O)N1CCc2ccccc2C1 | 680 nM | – |
| CN(CCN1CCCCC1)C(=O)N1CCC2(CC1)NC(=O)c1ccccc12 | 53 nM | – |
| CN(CCN1CCCCC1)C(=O)N1CCC(C(=O)c2ccccc2)CC1 | 237 nM | – |
| COc1ccc2c(c1)[C@]1(CC[C@@H](C(=O)N(C)CCN3CCCCC3)CC1)OC2=O | 18 nM | – |
| COc1ccc2c(c1)C(=O)O[C@]21CC[C@H](C(=O)N(C)CCN2CCCCC2)CC1 | 0.54 nM | Vd [1]: 7.2 L/kg; half-life [2]: 1.4 h; clearance [3]: 74 mL/min/kg; bioavailability [4]: 7%; IC50 (Histamine H4 receptor): > 10000 nM; concentration at 2 h [5]: 58 nM; CLhep predicted [6]: 54 mL/min/kg; half-life [7]: 1.4 h; Drug uptake (Brain [8]): 0.48 nmol/g; IC50 (Histamine H2 receptor): > 10000 nM; CLhep predicted [9]: 18 mL/min/kg; Cmax [10]: 60 nM; Tmax [11]: 0.3 h; IC50 (Histamine H1 receptor): > 10000 nM; concentration at 2 h [12]: 270 nM |
| CN(CCN1CCCCC1)C(=O)[C@H]1CC[C@@]2(CC1)OC(=O)c1ccccc12 | 0.72 nM | Drug uptake (Brain [13]): 2.4 nmol/g; IC50 [14]: > 10000 nM; clearance [3]: 97 mL/min/kg; concentration at 10 min [15]: 370 nM; IC50 (Histamine H4 receptor): > 10000 nM; CLhep predicted [6]: 59 mL/min/kg; Ratio (LLC-PK1 [16]): 2; IC50 (Histamine H2 receptor): > 10000 nM; concentration at 10 min [17]: 1500 nM; CLhep predicted [9]: 18 mL/min/kg; IC50 (Histamine H1 receptor): > 10000 nM; Ratio (LLC-PK1 [18]): 1.2 |
| CN(CCN1CCCCC1)C(=O)N1CCC2(CC1)CC(=O)c1ccccc12 | 43 nM | – |
| CN(CCN1CCCCC1)C(=O)N1CCC2(CC1)NC(=O)Cc1ccccc12 | 783 nM | – |
| CN(CCN1CCCCC1)C(=O)N1CCC2(CC1)OC(=O)Nc1ccccc12 | > 1000 nM | – |
| CN(CCN1CCCCC1)C(=O)N1CCC(c2ccccc2)(c2ccccc2)CC1 | 98 nM | – |

From ChEMBL document CHEMBL1144191, “Synthesis and evaluation of a spiro-isobenzofuranone class of histamine H3 receptor inverse agonists” (Bioorg Med Chem Lett, 2008)
